From ChEMBL document CHEMBL1143402 (PLoS Med, 2006)

Columns and labels:
[1] = system: Mycobacterium tuberculosis; assay: Antimycobacterial activity against Mycobacterium tuberculosis Kurono infected po dosed BALB/c mouse assessed as reduction in viable lung bacterial count administered once daily; type: functional, organism-based
How it was run: (§1)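 From day 1, randomised by body weight (n = 5/group) and dosed orally once daily for 10 d, 10 to 0.313 mg/kg in 2-fold steps, in 5% gum arabic. Lung homogenates plated on 7H11 agar, colonies counted after 14 d; log10 CFU.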

[2] = system: Mycobacterium tuberculosis; assay: Antimycobacterial activity against Mycobacterium tuberculosis Kurono infected po dosed immunocompromized BALB/c mouse assessed as reduction in viable lung bacterial count administered once daily; type: functional, organism-based; how it was run: as §1
Liver microsomes [3] = assay: Stability in human liver microsomes; type: ADME, Microsome
How it was run: (§2)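 Liver microsomes (1 mg/ml protein) incubated with 100 µM drug, 2.5 mM NADPH and 2.5 mM NADH in 100 mM phosphate pH 7.4 with 1% DMSO. Run in duplicate, 2 h at 37 °C with shaking. Extracted with acetonitrile/ethyl acetate; analysed by HPLC and LC-ESI-MS/MS.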

Liver microsomes [4] = assay: Stability in rat liver microsomes; type: ADME, Microsome; how it was run: as §2
[5] = Stability in mouse liver microsomes; type: ADME, Microsome; how it was run: as §2
[6] = Stability in dog liver microsomes; type: ADME, Canis lupus familiaris, Microsome; how it was run: as §2
[7] = Stability in rabbit liver microsomes; type: ADME, Oryctolagus cuniculus, Microsome; how it was run: as §2
[8] = Stability in monkey liver microsomes; type: ADME, Macaca mulatta, Microsome; conditions: rhesus monkey; how it was run: as §2
Salmonella typhimurium [9] = assay: Toxic mutagenic effect in Salmonella Typhimurium TA1535 in presence of rat liver microsomes after 48 hrs by bacterial reverse mutation test; type: toxicity, organism-based; conditions: salmonella enterica subsp. enterica serovar typhimurium
Salmonella typhimurium [10] = assay: Toxic mutagenic effect in Salmonella Typhimurium TA1537 in presence of rat liver microsomes after 48 hrs by bacterial reverse mutation test; type: toxicity, organism-based; conditions: salmonella enterica subsp. enterica serovar typhimurium
[11] = system: Mycobacterium tuberculosis; assay: Antimycobacterial activity against Mycobacterium tuberculosis H37Rv in human THP1 cells after 4 hrs; type: functional, organism-based; conditions: THP-1
How it was run: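 PMA-differentiated human THP-1 macrophages infected 4 h with H37Rv, washed, then 20 µg/ml SM for 20 h to kill extracellular bacilli. Compound pulse for 4 h, washout, further 68-h culture. Lysis in 0.1% SDS, plating on 7H11 agar, colonies counted after 16 d at 37 °C; n = 3.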

Salmonella typhimurium [12] = assay: Toxic mutagenic effect in Salmonella Typhimurium TA98 in presence of rat liver microsomes after 48 hrs by bacterial reverse mutation test; type: toxicity, organism-based; conditions: salmonella enterica subsp. enterica serovar typhimurium
Salmonella typhimurium [13] = assay: Toxic mutagenic effect in Salmonella Typhimurium TA100 in presence of rat liver microsomes after 48 hrs by bacterial reverse mutation test; type: toxicity, organism-based; conditions: salmonella enterica subsp. enterica serovar typhimurium
CYP2A6 = target: T1, CYP2A6 (Homo sapiens, UniProt P11509); assay: Effect on CYP2A6 in human liver assessed as coumarin 7-hydroxylation at 100 uM relative to control; type: ADME, tissue-based; conditions: probe coumarin, read-out: Activity
T1 sequence (P11509 whole entry): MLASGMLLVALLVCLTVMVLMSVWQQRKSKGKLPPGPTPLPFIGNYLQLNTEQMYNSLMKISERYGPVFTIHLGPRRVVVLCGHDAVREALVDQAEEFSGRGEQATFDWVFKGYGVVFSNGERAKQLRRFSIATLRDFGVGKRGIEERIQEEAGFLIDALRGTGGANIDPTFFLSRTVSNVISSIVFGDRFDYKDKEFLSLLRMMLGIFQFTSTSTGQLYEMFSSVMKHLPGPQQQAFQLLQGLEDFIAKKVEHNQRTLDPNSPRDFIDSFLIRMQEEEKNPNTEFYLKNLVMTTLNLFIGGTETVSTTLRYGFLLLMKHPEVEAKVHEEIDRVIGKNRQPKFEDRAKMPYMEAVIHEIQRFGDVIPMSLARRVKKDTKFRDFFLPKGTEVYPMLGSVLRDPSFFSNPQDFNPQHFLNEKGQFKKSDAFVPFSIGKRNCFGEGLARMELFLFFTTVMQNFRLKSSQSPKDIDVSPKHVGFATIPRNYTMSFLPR

CYP2E1 = CYP2E1 (Homo sapiens, UniProt P05181); assay: Effect on CYP2E1 in human liver assessed as chlorzoxazone 6-hydroxylation at 100 uM relative to control; type: ADME, tissue-based; conditions: probe chlorzoxazone, read-out: Activity
CYP2E1, sequence (P05181 whole entry): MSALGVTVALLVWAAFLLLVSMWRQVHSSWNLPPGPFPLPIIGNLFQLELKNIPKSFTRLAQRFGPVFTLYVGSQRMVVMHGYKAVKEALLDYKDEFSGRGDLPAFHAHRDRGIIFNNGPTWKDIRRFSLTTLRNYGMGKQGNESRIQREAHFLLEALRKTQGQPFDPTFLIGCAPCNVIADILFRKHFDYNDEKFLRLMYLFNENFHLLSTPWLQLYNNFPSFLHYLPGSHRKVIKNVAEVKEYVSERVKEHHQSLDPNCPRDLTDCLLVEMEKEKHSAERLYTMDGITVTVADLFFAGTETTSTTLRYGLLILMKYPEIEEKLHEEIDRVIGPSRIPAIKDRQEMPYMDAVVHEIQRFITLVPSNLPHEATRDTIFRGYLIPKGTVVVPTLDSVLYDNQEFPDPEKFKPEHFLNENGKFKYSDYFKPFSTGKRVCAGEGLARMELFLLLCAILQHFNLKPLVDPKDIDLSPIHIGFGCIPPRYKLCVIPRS

[14] = system: Mycobacterium tuberculosis; assay: Antimycobacterial activity against Mycobacterium tuberculosis Kurono infected ICR mouse assessed as reduction in viable lung bacterial count at 3.5 mg/kg, po administered once daily measured after 28 days; type: functional
How it was run: (§3)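 ICR mice infected via caudal vein with 8.6 × 10^4 CFU M. tuberculosis Kurono; after 28 d, stratified randomisation (n = 5/group), then oral dosing once daily for 28 d in 5% gum arabic, 2-fold dose series. Lungs homogenised in water, dilutions plated on 7H11 agar, colonies counted after 14 d at 37 °C; log10 CFU.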

[15] = Plasma concentration in Mycobacterium bovis BCG infected tuberculosis mouse model at 5 mg/kg, po after 0.5 hrs; type: ADME, organism-based; design: dose 5 mg/kg, route oral
How it was run: (§4)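 The agent, dissolved or suspended in 5% gum arabic, was then given orally. At each time point, about 1 ml of blood was drawn from the abdominal post cava under ether into a heparinised syringe and centrifuged at 3,000 rpm, 5 °C. Plasma (0.1 ml) was mixed with 0.2 ml acetonitrile.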

[16] = Plasma concentration in Mycobacterium bovis BCG infected tuberculosis mouse model at 5 mg/kg, po after 1 hr; type: ADME, organism-based; design: dose 5 mg/kg, route oral; how it was run: as §4
[17] = Plasma concentration in Mycobacterium bovis BCG infected tuberculosis mouse model at 5 mg/kg, po after 2 hrs; type: ADME, organism-based; design: dose 5 mg/kg, route oral; how it was run: as §4
[18] = Plasma concentration in Mycobacterium bovis BCG infected tuberculosis mouse model at 5 mg/kg, po after 4 hrs; type: ADME, organism-based; design: dose 5 mg/kg, route oral; how it was run: as §4
[19] = Plasma concentration in Mycobacterium bovis BCG infected tuberculosis mouse model at 5 mg/kg, po after 8 hrs; type: ADME, organism-based; design: dose 5 mg/kg, route oral; how it was run: as §4
[20] = Plasma concentration in Mycobacterium bovis BCG infected tuberculosis mouse model at 5 mg/kg, po after 16 hrs; type: ADME, organism-based; design: dose 5 mg/kg, route oral; how it was run: as §4
[21] = system: Mycobacterium tuberculosis; assay: Antimycobacterial activity against Mycobacterium tuberculosis Kurono infected ICR mouse assessed as reduction in viable lung bacterial count at 160 mg/kg, po administered once daily measured after 28 days; type: functional; how it was run: as §3
[22] = system: Mycobacterium tuberculosis; assay: Antimycobacterial activity against Mycobacterium tuberculosis Kurono infected ICR mouse assessed as reduction in viable lung bacterial count at 5 mg/kg, po administered once daily measured after 28 days; type: functional; how it was run: as §3
[23] = AUC (0 to t) in human at 300 mg, po; type: ADME, organism-based; conditions: plasma
CYP1A1/CYP1A2 = target: T2, CYP1A1/CYP1A2 (Homo sapiens, UniProt P04798); assay: Effect on CYP1A1/CYP1A2 in human liver assessed as 7-ethoxyresorufin O-deethylation at 100 uM relative to control; type: ADME, tissue-based; conditions: probe 7-ethoxyresorufin, read-out: Activity
T2 sequence (P04798 whole entry): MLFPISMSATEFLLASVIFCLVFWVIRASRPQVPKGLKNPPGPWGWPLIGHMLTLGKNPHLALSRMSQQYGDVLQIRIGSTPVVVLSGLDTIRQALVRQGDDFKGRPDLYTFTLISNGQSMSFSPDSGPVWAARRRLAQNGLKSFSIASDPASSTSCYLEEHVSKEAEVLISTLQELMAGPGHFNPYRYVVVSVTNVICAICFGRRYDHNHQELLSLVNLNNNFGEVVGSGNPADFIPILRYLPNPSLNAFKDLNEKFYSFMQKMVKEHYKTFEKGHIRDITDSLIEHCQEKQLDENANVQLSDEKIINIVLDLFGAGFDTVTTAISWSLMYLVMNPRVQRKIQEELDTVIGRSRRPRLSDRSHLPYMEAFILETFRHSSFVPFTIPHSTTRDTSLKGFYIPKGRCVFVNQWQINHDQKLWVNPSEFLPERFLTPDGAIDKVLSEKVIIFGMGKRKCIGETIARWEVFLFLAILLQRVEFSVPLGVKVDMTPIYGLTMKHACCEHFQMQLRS
How it was run: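 Human liver microsomes (0.1–0.5 mg protein) in 0.1 M phosphate pH 7.4 with 0.1 mM EDTA and NADPH-generating system. […] Metabolite formation by HPLC, in triplicate; mean expressed as % of control.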

[24] = system: Mycobacterium tuberculosis; assay: Antimycobacterial activity against Mycobacterium tuberculosis Kurono infected ICR mouse assessed as reduction in viable lung bacterial count at 40 mg/kg, po administered once daily measured after 28 days; type: functional; how it was run: as §3
[25] = Cmax in human at 850 mg, po; type: ADME, organism-based; design: dose 850 mg, route oral; conditions: in vivo
[26] = AUC (0 to t) in human at 850 mg, po; type: ADME, organism-based; conditions: plasma

C[C@]1(COc2ccc(N3CCC(Oc4ccc(OC(F)(F)F)cc4)CC3)cc2)Cn2cc([N+](=O)[O-])nc2O1
Activity [1]: Dose-dependent effect | Activity [2]: Dose-dependent effect | Activity (Liver microsomes [3]): Stable | Activity (Liver microsomes [4]): Stable | Activity [5]: Stable | Activity [6]: Stable | Activity [7]: Stable | Activity [8]: Stable | Activity (Salmonella typhimurium [9]): Non-toxic | Activity (Salmonella typhimurium [10]): Non-toxic | Activity [11]: Dose-dependent effect | Activity (Salmonella typhimurium [12]): Non-toxic | Activity (Salmonella typhimurium [13]): Non-toxic

CCN(CC)C(=S)S [DITIOCARB]
activity at 100 µM (CYP2A6): 38.2% | activity at 100 µM (CYP2E1): 55%

CO[C@H]1/C=C/O[C@@]2(C)Oc3c(C)c(O)c4c(O)c(c(/C=N/N5CCN(C)CC5)c(O)c4c3C2=O)NC(=O)/C(C)=C\C=C\[C@H](C)[C@H](O)[C@@H](C)[C@@H](O)[C@@H](C)[C@H](OC(C)=O)[C@@H]1C [RIFAMPIN]
Activity [14]: 95% | concentration at 0.5 h [15]: 3330 ng/mL | concentration at 1 h [16]: 4490 ng/mL | concentration at 2 h [17]: 4520 ng/mL | concentration at 4 h [18]: 3820 ng/mL | concentration at 8 h [19]: 3180 ng/mL | concentration at 16 h [20]: 660 ng/mL

NC(=O)c1cnccn1 [PYRAZINAMIDE]
Activity [21]: 95%

NNC(=O)c1ccncc1 [ISONIAZID]
Activity [22]: 95% | AUC(0-t) [23]: 22900 ng·h/mL

O=c1cc(-c2ccccc2)oc2c1ccc1ccccc12 [ALPHA-NAPHTHOFLAVONE]
activity at 100 µM (CYP1A1/CYP1A2): 3.8%

CN[C@@H]1[C@H](O[C@H]2[C@H](O[C@H]3[C@H](O)[C@@H](O)[C@H](N=C(N)N)[C@@H](O)[C@@H]3N=C(N)N)O[C@@H](C)[C@]2(O)C=O)O[C@@H](CO)[C@H](O)[C@H]1O [STREPTOMYCIN]
Activity [24]: 95%

CC[C@@H](CO)NCCN[C@@H](CC)CO [ETHAMBUTOL]
Activity [21]: 95% | Cmax [25]: 3700 ng/mL | AUC(0-t) [26]: 13000 ng·h/mL
